Our source for the Activity values is ChEMBL document CHEMBL1144520, “Synthesis of 5-deazaflavin derivatives and their activation of p53 in cells” (2007).

Activity calls are given as the source filed them. The calls are words filed in the database; no cut-off is given here.

In test [1] the test system is RKO. Description: Stabilization of p53 level in RKO cells. It is filed as functional, cell-based. The note with it: Homo sapiens.
The subject of test [2] is RPE. Description: Induction of p21WAF1/CIP1 level in RPE cells. It is filed as functional, cell-based. The conditions noted are these: Homo sapiens. The method in brief:
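Primary human retinal pigment epithelial (RPE) cells were exposed to each compound at 1–20 µM for 24 h. Whole-cell extracts were resolved by SDS 12% polyacrylamide gel electrophoresis and read out by Western blotting.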

In test [3] the test system is RKO/E6. Description: Induction of apoptosis in RKO/E6 cells. The note with it: Homo sapiens. It is filed as functional, cell-based. The method in brief: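 RKO/E6 cells are RKO cells expressing HPV16 E6 protein, which inactivates endogenous p53. They are used to test p53 dependence of the apoptotic response.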
For test [4], the system named is RKO. Description: Cell cycle arrest in RKO cells by accumulation at G1 phase. It is filed as functional, Homo sapiens.
Test [5] has as its system RKO. Description: Induction of apoptosis in RKO cells. It is filed as functional, cell-based. The conditions noted are these: Homo sapiens.
The test system of test [6] is RKO. Description: Cell cycle arrest in RKO cells by accumulation at G2 phase. It is filed as functional, cell-based. The note with it: Homo sapiens.
In test [7] the test system is RKO. Description: Cell cycle arrest in RKO cells by accumulation at G2/M phase. It is filed as functional, cell-based. The note with it: Homo sapiens.

With `Cc1ccc(-n2c3nc(=O)[nH]c(=O)c-3cc3c(C(F)(F)F)cccc32)cc1`, the result in test [1], in test [2], in test [3] and in test [5] was inactive. This molecule also came in with an Activity in test [4] of 62%.
With `Cc1ccc(-n2c3nc(=O)[nH]c(=O)c-3cc3c(Cl)cccc32)cc1`, the result in test [1] and in test [2] was Active. In addition, in test [3], the outcome was inactive. Also, in test [4], the Activity amounted to 73%.
For the molecule `O=c1nc2n(-c3ccccc3Cl)c3cccc(Cl)c3cc-2c(=O)[nH]1`, the outcome in test [6], in test [1], in test [7] and in test [3] was Active.
With `O=c1nc2n(-c3ccc(Cl)cc3)c3ccc(C(F)(F)F)cc3cc-2c(=O)[nH]1`, the result in test [1], in test [2], in test [3] and in test [5] was inactive.
Take `O=c1nc2n(-c3cccc(Cl)c3)c3ccc([N+](=O)[O-])cc3cc-2c(=O)[nH]1`: the outcome in test [1] and in test [2] was Active. Further, the result in test [3] was inactive. This molecule had an Activity in test [4] of 75%.
As for `O=c1nc2n(-c3ccccc3Cl)c3ccc([N+](=O)[O-])cc3cc-2c(=O)[nH]1`, the result in test [6], in test [1], in test [7], in test [2] and in test [3] was Active.
Take `O=c1nc2n(-c3ccc(Cl)cc3)c3cccc(Cl)c3cc-2c(=O)[nH]1`: the outcome in test [1], in test [2] and in test [4] (Homo sapiens) was Active. For the same molecule, the result in test [3] was inactive.
